Drawing on ChEMBL document CHEMBL1127325, “Potent gastrin-releasing peptide (GRP) antagonists derived from GRP (19-27) with a C-terminal DPro psi [CH2NH]Phe-NH2 and N-terminal aromatic residues” (J Med Chem, 1994), this text covers IC50 and Activity for 16 molecules.

The target of experiment [1] is T1, Gastrin-releasing peptide receptor (Mus musculus, UniProt P21729). Briefly: Ability of peptide to inhibit binding of 10 pM [125I]gastrin releasing peptide to S-3T3 cell membrane. It is filed as cell-based. The method in brief:
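Swiss 3T3 membranes (10 µg protein) incubated in triplicate with 10 pM [125I]GRP(1-27) in HEPES-KOH pH 6.8 (20 mM) with EGTA, MgCl2, BSA and protease inhibitors, 60 min at 37 °C with shaking. Terminated by filtration through PEI-pretreated GF/B filters, gamma counted. Nonspecific binding taken with 10 nM unlabeled GRP(1-27). IC50 for half-maximal inhibition of specific binding by Hill plot analysis.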

In experiment [2] the target is Gastrin-releasing peptide receptor (Mus musculus) (UniProt P21729). In words: Inhibition of 6 nM bombesin induced [3H]thymidine incorporation measured in swiss 3T3 cells using a mitogenicity assay. It is filed as functional, cell-based. The method in brief:
(§1)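 Density-arrested quiescent Swiss 3T3 monolayers treated in triplicate with test peptide (generally log dilutions) plus 6 nM bombesin for 18 h, then pulsed 2 h with 0.5 µCi [3H]thymidine per well. Cells washed with cold PBS, fixed in methanol/acetic acid, solubilized, scintillation counted. IC50 ± SEM over replicate trials; na means no activity at 10^-4 M.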
(In general: Dividing cells build labelled thymidine or BrdU into new DNA.)

Experiment [3] has as its target T1, Gastrin-releasing peptide receptor. In words: The ability of the peptide to inhibit the binding of 50 pM [125I]gastrin releasing peptide to intact S-3T3 cells. It is filed as cell-based. The method in brief: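 Serially diluted peptides overlaid in triplicate on quiescent Swiss 3T3 monolayers (about 10^5 cells) with 50 pM [125I]GRP in maintenance medium, 30 min at 37 °C. Monolayers washed three times with chilled medium, solubilized, radioactivity counted. IC50 values reported.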

Experiment [4] is described as follows: The ability of the peptide to inhibit the binding of 10 pM [125I]gastrin releasing peptide to S-3T3 cell membrane was measured. Conditions: Mus musculus.
Experiment [5] has as its system NIH3T3. Briefly: The ability of the peptide to inhibit the binding of 50 pM [125I]gastrin releasing peptide to intact S-3T3 cells was measured. It is filed as cell-based. The conditions noted are these: Mus musculus. The method in brief: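 Quiescent, density-arrested Swiss 3T3 monolayers (about 10^5 cells) in maintenance medium. Serially diluted peptides were added in triplicate with [125I]GRP and incubated 37 °C, 30 min. Monolayers were washed three times with chilled medium, solubilized with detergent and counted. IC50 reported ± SEM.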

For experiment [6], the system named is NIH3T3. In words: Ability of the peptide to inhibit 6 nM bombesin induced [3H]thymidine incorporation was measured in swiss 3T3 cells using mitogenicity assay; na=Not active. Conditions: Mus musculus. It is filed as functional, cell-based. The method in brief:
as §1

What is called IC50 is the concentration needed to halve the response being measured. A low value points to higher potency.

Active and inactive are the calls of the source. The calls are words filed in the database; no cut-off is given here. Where a SMILES comes first, the peptide text is derived from it. [ ]: non-standard residue; d: D form. The star is where a group is joined. ProΨ(CH2NH)PheNH2 = NC(=O)[C@H](Cc1ccccc1)NC[C@@H]1CCCN1*; dProψ(CH2NH)PheNH2 = NC(=O)[C@H](Cc1ccccc1)NC[C@H]1CCCN1*; Propanoyl(3-(4-MeO-Ph)) = COc1ccc(CCC(=O)*)cc1; Desaminotyrosyl = O=C(CCc1ccc(O)cc1)*; Hydrocinnamoyl = O=C(CCc1ccccc1)*; X8 = COc1cc(CCC(=O)*)cc(OC)c1OC; X5 = C[C@@H](C(=O)*)c1ccccc1; X6 = C[C@H](C(=O)*)c1ccccc1; X7 = CC(C)(CC(=O)*)c1ccccc1; X1 = CC(C)(C(=O)*)c1ccccc1; Sar = CNCC(=O)O

T1 sequence (P21729 whole entry): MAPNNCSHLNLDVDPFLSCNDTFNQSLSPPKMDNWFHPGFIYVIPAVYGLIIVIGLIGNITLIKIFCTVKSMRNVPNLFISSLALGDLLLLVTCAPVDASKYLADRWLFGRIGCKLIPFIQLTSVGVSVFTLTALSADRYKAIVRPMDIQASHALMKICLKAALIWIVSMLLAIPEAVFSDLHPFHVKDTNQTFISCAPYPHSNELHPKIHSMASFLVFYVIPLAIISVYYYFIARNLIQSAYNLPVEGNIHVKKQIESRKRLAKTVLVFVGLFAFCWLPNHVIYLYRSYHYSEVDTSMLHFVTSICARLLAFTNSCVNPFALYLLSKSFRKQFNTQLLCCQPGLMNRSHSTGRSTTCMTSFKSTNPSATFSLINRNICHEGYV
Gastrin-releasing peptide receptor (Mus musculus), sequence (P21729 whole entry): as above

For the molecule `CC(C)[C@H](NC(=O)[C@H](C)NC(=O)[C@H](Cc1c[nH]c2ccccc12)NC(=O)[C@H](Cc1c[nH]cn1)NC(=O)C1C[C@@H]1c1ccccc1)C(=O)N[C@H](C)C(=O)N[C@@H](Cc1c[nH]cn1)C(=O)N1CCC[C@@H]1CN[C@@H](Cc1ccccc1)C(N)=O` (stereo not given in full), the figures for the IC50 in experiment [1] and in experiment [3] were 0.049 nM and 0.03 nM, respectively. In addition, the Activity in experiment [2] came to 0.2 nM.
Regarding `CC(C)[C@H](NC(=O)[C@H](C)NC(=O)[C@H](Cc1c[nH]c2ccccc12)NC(=O)[C@H](Cc1cnc[nH]1)NC(=O)c1cccc2ccccc12)C(=O)N[C@H](C)C(=O)N[C@@H](Cc1cnc[nH]1)C(=O)N1CCC[C@@H]1CN[C@@H](Cc1ccccc1)C(N)=O`, the IC50 came out at 0.05 nM in experiment [1] and 0.001 nM in experiment [3].
For `CC(C)[C@H](NC(=O)[C@H](C)NC(=O)[C@H](Cc1c[nH]c2ccccc12)NC(=O)[C@H](Cc1c[nH]cn1)NC(=O)Cc1ccccc1N)C(=O)N[C@H](C)C(=O)N[C@@H](Cc1c[nH]cn1)C(=O)N1CCC[C@@H]1CN[C@@H](Cc1ccccc1)C(N)=O`, the IC50 in experiment [1] is 2 nM; in experiment [3] it was 0.1 nM. The same molecule registered an Activity in experiment [2] of 13 nM.
Consider `CC(C)[C@H](NC(=O)[C@H](C)NC(=O)[C@H](Cc1c[nH]c2ccccc12)NC(=O)[C@H](Cc1cnc[nH]1)NC(=O)CCc1ccc(O)cc1)C(=O)N[C@H](C)C(=O)N[C@@H](Cc1cnc[nH]1)C(=O)N1CCC[C@@H]1CN[C@@H](Cc1ccccc1)C(N)=O` (Desaminotyrosyl-HWAV[dA]H-{dProψ(CH2NH)PheNH2}), for which the concentration for half-maximal inhibition (IC50) in experiment [1] stood at 0.23 nM; in experiment [3], 0.05 nM.
Turning to `CC(C)[C@H](NC(=O)[C@H](C)NC(=O)[C@H](Cc1c[nH]c2ccccc12)NC(=O)[C@H](Cc1cnc[nH]1)NC(=O)CCc1ccccc1)C(=O)N(C)CC(=O)N[C@@H](Cc1cnc[nH]1)C(=O)N1CCC[C@H]1CN[C@@H](Cc1ccccc1)C(N)=O` (Hydrocinnamoyl-HWAV[Sar]H-{ProΨ(CH2NH)PheNH2}), the values for the IC50 in experiment [1] and in experiment [3] were 21 nM and 0.1 nM, respectively.
As to `CC(C)[C@H](NC(=O)[C@H](C)NC(=O)[C@H](Cc1c[nH]c2ccccc12)NC(=O)[C@H](Cc1c[nH]cn1)NC(=O)C(C)(C)c1ccccc1)C(=O)N[C@H](C)C(=O)N[C@@H](Cc1c[nH]cn1)C(=O)N1CCC[C@@H]1CN[C@@H](Cc1ccccc1)C(N)=O` (X1-HWAV[dA]H-{dProψ(CH2NH)PheNH2}), the IC50 was 0.18 nM in experiment [1] and 0.003 nM in experiment [3]. The same molecule registered an Activity in experiment [2] of 0.34 nM.
`CC(C)[C@H](NC(=O)[C@H](C)NC(=O)[C@H](Cc1c[nH]c2ccccc12)NC(=O)[C@H](Cc1c[nH]cn1)NC(=O)[C@H](C)c1ccccc1)C(=O)N[C@H](C)C(=O)N[C@@H](Cc1c[nH]cn1)C(=O)N1CCC[C@@H]1CN[C@@H](Cc1ccccc1)C(N)=O` (X5-HWAV[dA]H-{dProψ(CH2NH)PheNH2}): the figures for the IC50 in experiment [1] and in experiment [3] were 0.95 nM and 30 nM, respectively. Also, the Activity in experiment [2] is 0.9 nM.
For `CC(C)[C@H](NC(=O)[C@H](C)NC(=O)[C@H](Cc1c[nH]c2ccccc12)NC(=O)[C@H](Cc1c[nH]cn1)NC(=O)[C@@H](C)c1ccccc1)C(=O)N[C@H](C)C(=O)N[C@@H](Cc1c[nH]cn1)C(=O)N1CCC[C@@H]1CN[C@@H](Cc1ccccc1)C(N)=O` (X6-HWAV[dA]H-{dProψ(CH2NH)PheNH2}), in that order: 1.3 nM, 1 nM and 7e-08.
For `CC(C)[C@H](NC(=O)[C@H](C)NC(=O)[C@H](Cc1c[nH]c2ccccc12)NC(=O)[C@H](Cc1c[nH]cn1)NC(=O)CC(C)(C)c1ccccc1)C(=O)N[C@H](C)C(=O)N[C@@H](Cc1c[nH]cn1)C(=O)N1CCC[C@@H]1CN[C@@H](Cc1ccccc1)C(N)=O` (X7-HWAV[dA]H-{dProψ(CH2NH)PheNH2}), the results for the IC50 in experiment [1] and in experiment [3] were 1.2 nM and 10 nM, respectively. Besides, the Activity in experiment [2] stood at 18 nM.
Regarding `COc1cc(CCC(=O)N[C@@H](Cc2c[nH]cn2)C(=O)N[C@@H](Cc2c[nH]c3ccccc23)C(=O)N[C@@H](C)C(=O)N[C@H](C(=O)N[C@H](C)C(=O)N[C@@H](Cc2c[nH]cn2)C(=O)N2CCC[C@@H]2CN[C@@H](Cc2ccccc2)C(N)=O)C(C)C)cc(OC)c1OC` (X8-HWAV[dA]H-{dProψ(CH2NH)PheNH2}), the IC50 in experiment [4] was determined as 0.46 nM; in the experiment with NIH3T3 [5], 0.001 nM. This molecule also returned an Activity in experiment [2] of 0.3 nM.
`CC(NC(=O)[C@H](Cc1c[nH]c2ccccc12)NC(=O)[C@H](Cc1c[nH]cn1)NC(=O)CCc1ccccc1)C(=O)N[C@H](C(=O)NC(C)C(=O)N[C@@H](Cc1c[nH]cn1)C(=O)N1CCC[C@H]1C(O)CC(=O)N[C@@H](Cc1ccccc1)C(N)=O)C(C)C` (stereo in doubt): the IC50 was found to be 31 nM in experiment [1] and 50 nM in experiment [3]. In addition, the Activity in experiment [2] turned out to be 26 nM.
With `CC(NC(=O)[C@H](Cc1c[nH]c2ccccc12)NC(=O)[C@H](Cc1c[nH]cn1)NC(=O)CCc1ccccc1)C(=O)N[C@H](C(=O)NC(C)C(=O)N[C@@H](Cc1c[nH]cn1)C(=O)N1CCC[C@H]1CN[C@@H](Cc1ccccc1)C(N)=O)C(C)C` (stereo in doubt), the IC50 came out at 0.22 nM in experiment [1] and 0.001 nM in experiment [3]. For the same molecule, the Activity in experiment [2] was found to be 1 nM.
Regarding `CC(NC(=O)[C@H](Cc1c[nH]c2ccccc12)NC(=O)[C@H](Cc1cccs1)NC(=O)CCc1ccccc1)C(=O)N[C@H](C(=O)NC(C)C(=O)N[C@@H](Cc1c[nH]cn1)C(=O)N1CCC[C@H]1CN[C@@H](Cc1ccccc1)C(N)=O)C(C)C` (stereo in doubt), the IC50 in experiment [1] turned out to be 56 nM; in experiment [3] it was 10 nM. Also, in experiment [2], the Activity stood at 50 nM.
Turning to `CC(NC(=O)[C@H](Cc1c[nH]c2ccccc12)NC(=O)[C@H](Cc1c[nH]cn1)NC(=O)CCc1ccccc1)C(=O)N[C@H](C(=O)NC(C)C(=O)N[C@@H](Cc1c[nH]cn1)C(=O)N1CCC[C@@H]1C(O)CC(=O)N[C@@H](Cc1ccccc1)C(N)=O)C(C)C` (stereo in doubt), the IC50 in experiment [1] was 140 nM; in experiment [3], 60 nM. Further, the result with NIH3T3 [6] was inactive.
With `CC(C)CC(NC(=O)[C@H](Cc1c[nH]cn1)NC(=O)C(C)NC(=O)[C@@H](NC(=O)C(C)NC(=O)[C@H](Cc1c[nH]c2ccccc12)NC(=O)[C@H](Cc1c[nH]cn1)NC(=O)CCc1ccccc1)C(C)C)C(O)CC(=O)N[C@@H](Cc1ccccc1)C(N)=O` (stereo in doubt), the values for the IC50 in experiment [1] and in experiment [3] were 73 nM and 0.1 nM, respectively. In addition, in experiment [2], the Activity was 6 nM.
With `COc1ccc(CCC(=O)N[C@@H](Cc2c[nH]cn2)C(=O)N[C@@H](Cc2c[nH]c3ccccc23)C(=O)N[C@@H](C)C(=O)N[C@H](C(=O)N[C@H](C)C(=O)N[C@@H](Cc2c[nH]cn2)C(=O)N2CCC[C@@H]2CN[C@@H](Cc2ccccc2)C(N)=O)C(C)C)cc1` ({Propanoyl(3-(4-MeO-Ph))}-HWAV[dA]H-{dProψ(CH2NH)PheNH2}), the IC50 in experiment [4] was 0.47 nM; with NIH3T3 [5], 10 nM. This molecule showed an Activity in experiment [2] of 0.3 nM.
